Compound activity deposited in PubChem by SRMLSC.
Yeast life ext – yeast lifespan extension; S. cerevisiae growth with nicotinamide, OD615; deaD strain in restrictive glucose medium; inhibition of the nicotinamide effect, % at 10 µM; 0.68% of 130,000 active;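 active means inhibition above a set limit, placed 3 SD over the median of all compounds, cut at about 26% in these data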
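assay system = DeaD-strain S. cerevisiae | buffer or medium = restrictive glucose medium | reagent = 1.5 mM nicotinamide | compound = 10 µM single point, 0.25% DMSO | incubation = 48 h compound exposure at 30 °C, humidified | signal = OD615 measurement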
RAM network inh – inhibitors of the yeast RAM network | S. cerevisiae dse1pr::URA3 reporter, 5-FOA growth OD615, 2 d; analog-sensitive cbk1-as2 kinase mutant strain | inhibition, % at 50 µM | 1.8% of 190,000 active;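 active means inhibition above a set limit, 3 SD over mean compound inhibition, cut at about 8.4% in these data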;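 further: inhibition rescues growth on 5-FOA so higher OD means more RAM inhibition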
BB579 growth dn – yeast BB579 growth reduction in restrictive medium; S. cerevisiae BB579 growth, OD615, 48 h; inhibition, % at 10 µM; 0.51% of 140,000 active; AID 804;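 active means inhibition above a set limit, 3 SD over the mean compound inhibition, cut at about 44% in these data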
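Material: Saccharomyces cerevisiae DeaD strain BB579, replicative lifespan model yeast; buffer or medium: CSMM-D restrictive synthetic medium containing dextrose (glucose); compound: 10 µM single dose, DMSO 0.25%; timing: 48 h compound exposure at 30 °C after 4 h preincubation; signal: turbidity as optical density at 615 nm; benchmarks: positive control amphotericin B 10 µg/mL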
Hits are given with their value. An excerpt weighted towards active compounds, which were near 2.6% of everything screened.

O=C1c2ccccc2-c2onc3ccc(Oc4ccccc4)c1c23 was read as RAM network inh inactive and BB579 growth dn inactive.
C=CCn1c(SCC(=O)Nc2ccc3c(c2)OCO3)nnc1-c1ccccc1 was read as Yeast life ext inactive, RAM network inh inactive and BB579 growth dn inactive.
`CC(C)(C)S(=O)(=O)c1cnc2c(-c3ccc(Cl)cc3)cnn2c1N` gave Yeast life ext inactive, RAM network inh inactive and BB579 growth dn inactive.
Screening Cc1oncc1-c1csc(-c2ccccc2)n1 returned RAM network inh inactive.
`COC(=O)c1c(NC(=O)c2ccc(N(C)S(=O)(=O)c3ccc(C)cc3)cc2)sc2c1CCCC2` gave Yeast life ext inactive, RAM network inh inactive and BB579 growth dn inactive.
For O=C(CSc1nc2ccccc2c(=O)n1Cc1ccco1)c1ccc(F)cc1 the results were Yeast life ext inactive, RAM network inh inactive and BB579 growth dn inactive.
CC(C)CC(COCc1ccc(Cl)cc1)N1CCN(C(=O)c2ccc(Cl)cc2Cl)CCC1=O (stereo unspecified) was read as Yeast life ext inactive, RAM network inh 9.4 and BB579 growth dn inactive.
`CCCCNC(=S)N(C)/N=C/c1ccc(OCC(=O)Nc2c(C)cc(C)cc2C)c(OC)c1` gave Yeast life ext inactive, RAM network inh inactive and BB579 growth dn inactive.
C/C=C(\C)CN1CCCC(CO)(Cc2ccccc2)C1 (stereo unspecified) was read as RAM network inh inactive.
`COc1ccc(/C=C(\CC(=O)O)c2nc3ccccc3o2)cc1` gave RAM network inh 9.6.
For COC(=O)c1ccccc1NC(=O)c1ccc(COc2cccc3ccccc23)o1 the results were Yeast life ext inactive, RAM network inh inactive and BB579 growth dn inactive.
`COC(=O)n1c(=S)oc2cc(Cl)ccc21` gave Yeast life ext inactive, RAM network inh inactive and BB579 growth dn inactive.
`CCOC(=O)c1c(C)oc2c1c(C(c1cccnc1)N1CCCCC1)c(O)c1ccccc12` (stereo unspecified) gave Yeast life ext 50, RAM network inh inactive and BB579 growth dn inactive.
`Cc1nc(C(F)(F)F)c(C(=O)N/N=C(\N)c2cccnc2)s1` gave RAM network inh inactive.
For CSc1ccc(/C=N/n2c(Cc3ccc(Br)cc3)n[nH]c2=S)cc1 the results were RAM network inh 10.0.
`CCN(CC)CCCNCC(=O)Nc1ccc2c(c1)CCC2` gave RAM network inh inactive.
For O=C(COC(=O)CCc1ccccc1)Nc1ncc(Cl)cc1Cl the results were Yeast life ext inactive, RAM network inh inactive and BB579 growth dn inactive.
`COC(=O)c1sccc1-c1ccc(C(=O)Nc2cccc(Cl)c2)o1` gave Yeast life ext inactive, RAM network inh 9.8 and BB579 growth dn inactive.
CC(=O)c1cc(N2CCOCC2)ccc1[N+](=O)[O-] was read as RAM network inh inactive.
Nn1c(SCC(=O)Nc2ccc3c(c2)OCO3)nnc1-c1ccccc1 was read as Yeast life ext inactive, RAM network inh inactive and BB579 growth dn inactive.
`CCCCCCCCC/C(=N\O)c1ccccn1` gave Yeast life ext inactive, RAM network inh inactive and BB579 growth dn 99.6.
`CN(/C=C1/C(=O)CNC1=O)CCO` gave RAM network inh inactive.
For Cc1c(N=NC2=C(O)CCCC2=O)c(=O)n(-c2ccccc2)n1C the results were RAM network inh inactive.
Screening c1ccc(CN=C2NN=C(c3ccccc3)CS2)cc1 returned RAM network inh inactive.
CCN(CC)S(=O)(=O)c1ccc(C(=O)OCCN2C(=O)c3cccc4c(N5CCOCC5)ccc(c34)C2=O)cc1 was read as Yeast life ext inactive, RAM network inh 10.3 and BB579 growth dn inactive.
Screening COc1cccc(C(=O)Oc2cc(N)n(S(=O)(=O)c3ccc(C)cc3)n2)c1OC returned Yeast life ext 67.5, RAM network inh 9.1 and BB579 growth dn inactive.
Screening CCOc1ccc(OCC(=O)Nc2ccc(OC)cc2[N+](=O)[O-])cc1 returned RAM network inh inactive.
Screening C=CCSc1nc2ccccc2n1C(=O)/C=C/c1ccc(OC)c(OC)c1 returned Yeast life ext inactive, RAM network inh inactive and BB579 growth dn inactive.
`Cc1cc(NC(=O)CCC(=O)N(CC(=O)NCC2CCCO2)c2ccc3c(c2)OCCO3)no1` (stereo unspecified) gave RAM network inh inactive and BB579 growth dn inactive.
Screening COc1cc(/C=C(\C#N)c2ccccn2)ccc1OCc1ccccc1Cl returned Yeast life ext inactive, RAM network inh 9.7 and BB579 growth dn inactive.
Cc1c(-c2nc(N)nc(Nc3ccc(F)cc3)n2)oc2ccccc12 was read as Yeast life ext inactive, RAM network inh inactive and BB579 growth dn inactive.
Screening COc1ccccc1-c1nnc(SCC(=O)Nc2c(Cl)cccc2Cl)o1 returned Yeast life ext inactive, RAM network inh inactive and BB579 growth dn inactive.
`Fc1ccc(-n2nnc(-c3cnc4ccccc4c3)n2)cc1` gave RAM network inh inactive.
CC1CCCC(C)N1C(=O)Cn1c(SCC(=O)NCc2ccc3c(c2)OCO3)nc2ccccc21 (stereo unspecified) was read as Yeast life ext inactive, RAM network inh 8.9 and BB579 growth dn inactive.
For CCCn1c(C)cc(C(=O)COC(=O)c2ccc[nH]c2=O)c1C the results were Yeast life ext inactive, RAM network inh inactive and BB579 growth dn 45.
For CCOC(=O)c1ccc2c(c1)C1C=CCC1C(C(=O)O)N2 (stereo unspecified) the results were Yeast life ext inactive, RAM network inh 9.7 and BB579 growth dn inactive.
Screening O=C(CSc1nnc(-c2ccccc2Br)o1)Nc1cccc2ccccc12 returned Yeast life ext inactive, RAM network inh inactive and BB579 growth dn inactive.
For COc1c(Cl)cc(Cl)cc1CNc1ccc(S(N)(=O)=O)cc1 the results were RAM network inh inactive.
`CCN(CC)S(=O)(=O)c1ccc2c(c1)nc(CCC(=O)Nc1ccc3c(c1)OCO3)n2CC` gave Yeast life ext inactive, RAM network inh inactive and BB579 growth dn inactive.
For COc1cc(OC)cc(-c2nc(-c3cccs3)no2)c1 the results were RAM network inh 9.8.
CCOC(=O)c1sc(=S)n(-c2ccccc2)c1SC was read as Yeast life ext inactive, RAM network inh inactive and BB579 growth dn inactive.
Screening C/C(O)=C(/C=Nc1ccccc1)C(=O)Nc1ccccc1 returned RAM network inh inactive.
For N#CCN1CCN(CC(=O)Nc2cccc3ccccc23)CC1 the results were Yeast life ext inactive, RAM network inh inactive and BB579 growth dn inactive.
Screening CCOc1ccccc1NC(=O)C1=C(C)NC(=S)NC1c1cccs1 (stereo unspecified) returned Yeast life ext inactive, RAM network inh 9.8 and BB579 growth dn inactive.
`CN(c1cccc(NC(=O)CN(c2cccc(Cl)c2)S(=O)(=O)c2ccc(Cl)cc2)c1)S(C)(=O)=O` gave Yeast life ext inactive, RAM network inh inactive and BB579 growth dn inactive.
Screening Cc1ccc(C(=O)NCC(=O)N/N=C/c2cccs2)cc1C returned RAM network inh inactive.
